{"data": "Measured values pooled from the literature", "organism": "Plasmodium falciparum", "read-out": "parasite growth", "note": "Each line is one published result; the experiments were not run side by side."}
{"SMILES": "COc1ccc(CNc2nc(-c3ccc(C(=O)O)nc3)nc3sc4c(c23)CCCC4)cc1Cl", "test system": "3D7", "setting": "72 h, blood stage", "EC50": "1.59 µM"}
{"SMILES": "CCn1cc(-c2nc(C)no2)c(=O)c2cc(F)c(N3CCC(C(C)C)CC3)cc21", "test system": "3D7", "setting": "72 h, blood stage", "EC50": "0.041 µM"}
{"SMILES": "CN1CCN(c2ncc(-c3ccc4c(Nc5ccc(OCc6cccc(F)c6)c(Cl)c5)ccnc4c3)cn2)CC1", "test system": "D6", "setting": "drug-resistant strain, blood stage", "EC50": "0.026 µM"}
{"SMILES": "C[C@H]1[C@@H](O)O[C@@H]2O[C@@]3(C)CC[C@H]4[C@H](C)CC[C@@H]1[C@@]24OO3", "test system": "NF54", "setting": "24 h, gametocyte", "EC50": "0.0138 µM"}
{"SMILES": "CCn1cc(-c2cccnc2)c(=O)c2cc(F)c(N3CCC(C)CC3)cc21", "test system": "3D7", "setting": "72 h, blood stage", "EC50": "> 10 µM"}
{"SMILES": "CN1CCN(S(=O)(=O)c2ccc(-c3ccc4c(Nc5cnc(C#N)cn5)ccnc4c3)cc2)CC1", "test system": "D6", "setting": "drug-resistant strain, blood stage", "EC50": "0.12 µM"}
{"SMILES": "COc1ccc(NC(=O)N2CCCCN3[C@H](CN(C)C)[C@H](c4ccc(C#Cc5ccccc5)cc4)[C@@H]3C2)cc1", "test system": "DD2", "setting": "blood stage", "EC50": "0.013 µM"}
{"SMILES": "CNS(=O)(=O)c1ccccc1Nc1nc(Nc2ccc(N3CCOCC3)cc2OC)ncc1Br", "test system": "3D7", "setting": "72 h, blood stage", "EC50": "0.282 µM"}
{"SMILES": "CCn1cc(C(N)=O)c(=O)c2cc(F)c(N3CCC(C)CC3)cc21", "test system": "3D7", "setting": "72 h, blood stage", "EC50": "0.39 µM"}
{"SMILES": "CN1CCN(S(=O)(=O)c2ccc(-c3ccc4c(Nc5cccc(Cl)c5)ccnc4c3)cc2)CC1", "test system": "D6", "setting": "drug-resistant strain, blood stage", "EC50": "0.2 µM"}
{"SMILES": "CCCNCC(O)COc1ccccc1C(=O)CCc1ccccc1 (centres unmarked)", "test": "SYBR Green", "test system": "K1", "setting": "drug-resistant strain, blood stage", "EC50": "0.92 µM"}
{"SMILES": "COc1ccc(Nc2ccnc3cc(Nc4ccnc(N5CCN(C)CC5)n4)ccc23)cc1Cl", "test system": "D6", "setting": "drug-resistant strain, blood stage", "EC50": "0.078 µM"}
{"SMILES": "CCn1cc(-c2nc(C)no2)c(=O)c2cc(F)c(N3CCCC(C)C3)cc21 (centres unmarked)", "test system": "3D7", "setting": "72 h, blood stage", "EC50": "0.114 µM"}
{"SMILES": "CN1CCC(c2cc(-c3ccncc3)c(-c3ccc(F)cc3)[nH]2)CC1", "test": "SYBR Green", "test system": "A10, 3D7", "setting": "72 h, blood stage", "EC50": "0.09 µM"}
{"SMILES": "CCn1cc(C(=O)N2CCN(C)CC2)c(=O)c2cc(F)c(N3CCC(C)CC3)cc21", "test system": "3D7", "setting": "72 h, blood stage", "EC50": "> 10 µM"}
{"SMILES": "COc1ccc(OCCCO)cc1-c1cn2cc(-c3nnc(NCCCCc4ccccc4)o3)ccc2n1", "test system": "3D7", "setting": "72 h, blood stage", "EC50": "2.98 µM"}
{"SMILES": "Cc1nnc(Nc2ccnc3cc(-c4ccc(S(=O)(=O)N5CCN(C)CC5)cc4)ccc23)nc1C", "test system": "D6", "setting": "drug-resistant strain, blood stage", "EC50": "0.16 µM"}
{"SMILES": "CNS(=O)(=O)c1ccccc1Nc1nc(Nc2cc(OC)c(OC)cc2C)ncc1Br", "test system": "3D7", "setting": "72 h, blood stage", "EC50": "0.153 µM"}
{"SMILES": "Cc1cc(Nc2ccnc3cc(-c4ccc(S(=O)(=O)N5CCN(C)CC5)cc4)ccc23)sn1", "test system": "D6", "setting": "drug-resistant strain, blood stage", "EC50": "0.11 µM"}
{"SMILES": "CCn1cc(C(=O)N2CCOCC2)c(=O)c2cc(F)c(N3CCC(C)CC3)cc21", "test system": "3D7", "setting": "72 h, blood stage", "EC50": "> 10 µM"}
